# Assay results as given in ChEMBL document CHEMBL1131229, “Synthesis, rotamer orientation, and calcium channel modulation activities of alkyl and 2-phenethyl 1,4-dihydro-2,6-dimethyl-3-nitro-4-(3- or 6-substituted-2-pyridyl)-5-pyridinecarboxylates” (J Med Chem, 1998).
# What was measured:
# Cavia porcellus [1] = organism: Cavia porcellus; assay: Percent decrease in tonic contractile response in guinea pig ileal longitudinal smooth muscle.; type: functional; conditions: Muscle tissue
# Outline: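 Guinea pig ileum longitudinal smooth muscle, tonic (slow) contraction evoked by carbachol at 1.6 × 10^-7 M (muscarinic, Ca²⁺-dependent). Test compound applied over a dose range. Concentration giving 50% inhibition (IC50 ± SEM, n = 3-18) read graphically from the dose-response curve.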
# Cavia porcellus [2] = organism: Cavia porcellus; assay: Calcium channel agonist activity as percent increase in tonic contractile response in guinea pig left atrium; type: functional; conditions: Cardiac atrium
# Outline: (§1)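 Racemic test compounds on isolated guinea pig left atrium, scored as positive inotropic (contractile) response. Dose-response curves constructed. EC50 (± SEM) taken graphically as the molar concentration producing 50% of the maximum contractile increase; number of experiments reported.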
# Cavia porcellus [3] = organism: Cavia porcellus; assay: Calcium channel agonist activity as percent increase in tonic contractile response in guinea pig left atrium, Weak agonist; type: functional, Cardiac atrium; outline: as §1
# Cavia porcellus [4] = organism: Cavia porcellus; assay: Calcium channel agonist activity as percent increase in tonic contractile response in guinea pig left atrium, Weak antagonist; type: functional, Cardiac atrium
SMILES,IC50 (Cavia porcellus [1]) [µM],also measured
CC1=NC(C)=C([N+](=O)[O-])C(c2cccc(C)n2)/C1=C(/O)OC(C)C (centres undefined),25.1,EC50 (Cavia porcellus [2]): 1.81 µM
CC1=NC(C)=C([N+](=O)[O-])C(c2ncccc2C)/C1=C(/O)OCCc1ccccc1 (centres undefined),5.43,
CC1=NC(C)=C([N+](=O)[O-])C(c2cccc(Cl)n2)/C1=C(/O)OC(C)C (centres undefined),16.7,EC50 (Cavia porcellus [2]): 5.96 µM
CC1=NC(C)=C([N+](=O)[O-])C(c2ncccc2C(F)(F)F)/C1=C(/O)OCCc1ccccc1 (centres undefined),> 59.8,
CC1=NC(C)=C([N+](=O)[O-])C(c2ncccc2[N+](=O)[O-])/C1=C(/O)OCCc1ccccc1 (centres undefined),77.7,
CC1=NC(C)=C([N+](=O)[O-])C(c2cccc(C)n2)/C1=C(/O)OCCc1ccccc1 (centres undefined),9.98,
CC1=NC(C)=C([N+](=O)[O-])C(c2cccc(-c3ccccc3)n2)/C1=C(/O)OCCc1ccccc1 (centres undefined),8.38,
CCO/C(O)=C1/C(C)=NC(C)=C([N+](=O)[O-])C1c1cccc(C)n1 (centres undefined),17.2,EC50 (Cavia porcellus [2]): 12.3 µM
COC(=O)C1=C(C)NC(C)=C(C(=O)OC)C1c1ccccc1[N+](=O)[O-] [NIFEDIPINE],0.014,

# The next lines start with results.
IC50 (Cavia porcellus [1]) [µM],SMILES,also measured
3.35,CC1=NC(C)=C([N+](=O)[O-])C(c2ncccc2-c2ccccc2)/C1=C(/O)OCCc1ccccc1 (centres undefined),
4.74,CC1=NC(C)=C([N+](=O)[O-])C(c2cccc([N+](=O)[O-])n2)/C1=C(/O)OCCc1ccccc1 (centres undefined),
0.639,CC1=NC(C)=C([N+](=O)[O-])C(c2ccccn2)/C1=C(/O)OCCc1ccccc1 (centres undefined),
2.82,CC1=NC(C)=C([N+](=O)[O-])C(c2ncccc2C)/C1=C(/O)OC(C)C (centres undefined),EC50 (Cavia porcellus [2]): 9.97 µM
5.17,CC1=NC(C)=C([N+](=O)[O-])C(c2ncccc2Cl)/C1=C(/O)OCCc1ccccc1 (centres undefined),
2.29,CO/C(O)=C1/C(C)=NC(C)=C([N+](=O)[O-])C1c1cccc(C)n1 (centres undefined),EC50 (Cavia porcellus [3]): Partial agonist
1.51,CC1=NC(C)=C([N+](=O)[O-])C(c2cccc(Cl)n2)/C1=C(/O)OCCc1ccccc1 (centres undefined),
1.41,CC1=NC(C)=C([N+](=O)[O-])C(c2cccc(C(F)(F)F)n2)/C1=C(/O)OCCc1ccccc1 (centres undefined),
3.77,CC1=NC(C)=C([N+](=O)[O-])C(c2ncccc2[N+](=O)[O-])/C1=C(/O)OC(C)C (centres undefined),EC50 (Cavia porcellus [4]): Partial antagonist
